Data as given in ChEMBL document CHEMBL1126111, “Potential antitumor agents. 21. Structure determination and antitumor activity of imidazo[2,1-b]thiazole guanylhydrazones” (1992).

Key:
Format in all cases: functional
Conditions in all cases: route intraperitoneal
Mus musculus [1] = assay: Antitumor activity in mice bearing Ehrlich ascites tumor cells at 100 mg/kg ip
Summary of the method: (§1)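 Female Swiss mice (average weight 21 ± 1 g), groups of eight, implanted with 10^6 Ehrlich ascites tumor cells from donor mice; single ip dose in DMSO given 24 h later, starting at 100 mg/kg, repeated at lower doses in new groups if active. Deaths followed for 60 days; % T/C = mean survival time treated vs vehicle controls (10 mice).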

Mus musculus [2] = assay: Antitumor activity in mice bearing Ehrlich ascites tumor cells at 50 mg/kg ip; summary of the method: as §1
Mus musculus [3] = assay: Antitumor activity in mice bearing Ehrlich ascites tumor cells at 25 mg/kg ip; summary of the method: as §1
Mus musculus [4] = assay: Antitumor activity in mice bearing Ehrlich ascites tumor cells at 12.5 mg/kg ip; summary of the method: as §1

Cc1nc2sccn2c1/C=N/N=C(N)N.Cl
T/C (Mus musculus [1]): 100%

Cl.N=C(N)N/N=C/c1c(-c2ccccc2)nc2n1CCS2
T/C (Mus musculus [2]): 100%

Cc1nc2n(c1/C=N/N=C(N)N)CCS2.Cl
T/C (Mus musculus [2]): 100%

Cc1ccc(-c2nc3sccn3c2/C=N/N=C(N)N)cc1.Cl
T/C (Mus musculus [3]): 110%

Cl.N=C(N)N/N=C/c1c(Cl)nc2n1CCS2
T/C (Mus musculus [1]): 180%

Cl.N=C(N)N/N=C/c1c(-c2ccc(Cl)cc2)nc2sccn12
T/C (Mus musculus [4]): 190%

Cl.N=C(N)N/N=C/c1c(-c2ccccc2)nc2sccn12
T/C (Mus musculus [2]): 120%

Cl.N=C(N)N/N=C/c1c(Cl)nc2sccn12
T/C (Mus musculus [2]): 200%

Cc1ccc(-c2nc3n(c2/C=N/N=C(N)N)CCS3)cc1.Cl
T/C (Mus musculus [2]): 100%

O=c1[nH]cc(F)c(=O)[nH]1 [FLUOROURACIL]
T/C (Mus musculus [1]): 180%
